Activity calls are given as the source filed them. No cut-off for these calls is given here.
Columns and labels:
PC-3 = test: Cytotoxicity against human PC3 cells at 100 uM after 72 hrs by MTT assay; format: functional, cell-based
In short: (§1)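 Cells kept as adherent monolayers in DMEM with 10% FBS, 37°C, 5% CO2. Trypsin-harvested, seeded at 5 × 10^3 cells/well, then exposed to compound at 0.1 to 100 µM for 72 h. MTT (4 mg/ml) added for 4 h, formazan dissolved in DMSO, absorbance read at 570 nm. At least three experiments, each in triplicate; mean±SD.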

DU-145 [1] = test: Cytotoxicity against human DU145 cells at 100 uM after 72 hrs by MTT assay; format: functional, cell-based; in short: as §1
HCT-116 = test: Cytotoxicity against human HCT116 cells at 100 uM after 72 hrs by MTT assay; format: functional, cell-based; in short: as §1
S1 = test: Cytotoxicity against human S1 cells at 100 uM after 72 hrs by MTT assay; format: functional, cell-based; in short: as §1
MCF7 [2] = test: Cytotoxicity against human MCF7 cells at 100 uM after 72 hrs by MTT assay; format: functional, cell-based; in short: as §1
MDA-MB-231 [3] = test: Cytotoxicity against human MDA-MB-231 cells at 100 uM after 72 hrs by MTT assay; format: functional, cell-based; in short: as §1
MDCK [4] = test: Cytotoxicity against MDCK cells at 100 uM after 72 hrs by MTT assay; format: cell-based, Canis lupus familiaris; conditions: dog; in short: as §1
[5] = Cytotoxicity against mouse NIH/3T3 cells at 100 uM after 72 hrs by MTT assay; format: cell-based; conditions: nih3t3, 72 h; in short: as §1
HEK293 [6] = test: Cytotoxicity against HEK293 cells expressing pcDNA3.1 at 100 uM after 72 hrs by MTT assay; format: cell-based; conditions: human, hek293, 72 h; in short: as §1
[7] = Cytotoxicity against human PC3 cells after 72 hrs by MTT assay; format: functional, cell-based; conditions: PC-3, 72 h; in short: as §1
DU-145 [8] = test: Cytotoxicity against human DU145 cells after 72 hrs by MTT assay; format: functional, cell-based; conditions: DU-145, 72 h; in short: as §1
[9] = Cytotoxicity against human HCT116 cells after 72 hrs by MTT assay; format: functional, cell-based; conditions: HCT-116, 72 h; in short: as §1
[10] = Cytotoxicity against human S1 cells after 72 hrs by MTT assay; format: functional, cell-based; conditions: S1, 72 h; in short: as §1
MDA-MB-231 [11] = test: Cytotoxicity against human MDA-MB-231 cells after 72 hrs by MTT assay; format: functional, cell-based; conditions: MDA-MB-231, 72 h; in short: as §1
MDCK [12] = test: Cytotoxicity against MDCK cells after 72 hrs by MTT assay; format: cell-based; conditions: Canis lupus familiaris; in short: as §1
[13] = Cytotoxicity against mouse NIH/3T3 cells after 72 hrs by MTT assay; format: cell-based; conditions: NIH3T3, 72 h; in short: as §1
HEK293 [14] = test: Cytotoxicity against HEK293 cells expressing pcDNA3.1 after 72 hrs by MTT assay; format: cell-based; conditions: Homo sapiens, HEK293, 72 h; in short: as §1
HEK293 [15] = test: Cytotoxicity against HEK293 cells expressing ABCB1 after 72 hrs by MTT assay; format: functional, cell-based; conditions: Homo sapiens, HEK293, 72 h; in short: as §1
HEK293 [16] = test: Resistance index, ratio of IC50 for HEK293 cells expressing ABCB1 to IC50 for HEK293 cells expressing pcDNA3.1; parameters: species or system Homo sapiens
In short: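 Fold resistance is the IC50 in P-glycoprotein-overexpressing HEK293/ABCB1 cells divided by the IC50 in empty-vector HEK293/pcDNA3.1 cells. IC50s from the 72 h MTT assay; paclitaxel was the positive-control ABCB1 substrate.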

MCF7 [17] = test: Cytotoxicity against human MCF7 cells after 72 hrs by MTT assay; format: functional, cell-based; conditions: MCF7, 72 h; in short: as §1

SMILES	Activity (PC-3)	Activity (DU-145 [1])	Activity (HCT-116)	Activity (S1)	Activity (MCF7 [2])	Activity (MDA-MB-231 [3])	Activity (MDCK [4])	Activity [5]	Activity (HEK293 [6])	IC50 [7]	IC50 (DU-145 [8])	IC50 [9]	IC50 [10]	IC50 (MDA-MB-231 [11])	IC50 (MDCK [12])	IC50 [13]	IC50 (HEK293 [14])	IC50 (HEK293 [15])	Ratio IC50 (HEK293 [16])	IC50 (MCF7 [17])
COc1cc(CCc2cc(C)no2)ccc1O	inactive	inactive	inactive	inactive	inactive	inactive	Non-toxic	Non-toxic	Non-toxic											
COc1cc(CCc2cc(C)n[nH]2)ccc1O	inactive	inactive	inactive	inactive	inactive	inactive	Non-toxic	Non-toxic	Non-toxic											
COc1cc(/C=C/c2cc(C)no2)ccc1O										20.9 µM	28.9 µM	33.4 µM	50.5 µM	34.6 µM	29.8 µM	> 100 µM	36.2 µM	41.3 µM	1.1	
COc1ccc(CCc2cc(C)no2)cc1	inactive	inactive	inactive	inactive	inactive	inactive	Non-toxic	Non-toxic	Non-toxic											
COc1ccc(/C=C/C(=O)CC(C)=O)cc1										15.8 µM	9.1 µM	11.9 µM	44.6 µM	25 µM	41.6 µM	48.2 µM	18.7 µM	16.3 µM	0.9	
COc1cc(/C=C/c2cc(C)[nH]n2)ccc1O										16.5 µM	32.2 µM	78.8 µM	29.4 µM	67 µM	35.4 µM	66.3 µM	47.7 µM	45.2 µM	0.9	
COc1ccc(CCc2cc(C)n[nH]2)cc1	inactive	inactive	inactive	inactive	inactive	inactive	Non-toxic	Non-toxic	Non-toxic											
CC(=O)CC(=O)/C=C/c1ccc(O)cc1										20.2 µM	8.8 µM	36.5 µM	10.6 µM	6.8 µM	30.6 µM	18.9 µM		11.6 µM	1.1	
COc1ccc(CCc2cc(C)no2)cc1OC	inactive	inactive	inactive	inactive	inactive	inactive	Non-toxic	Non-toxic	Non-toxic											
Cc1cc(/C=C/c2ccc(O)cc2)on1										50.2 µM	67.2 µM	67.9 µM	44.2 µM	55.5 µM	58.3 µM	88.5 µM			1	
Cc1cc(CCc2ccc(O)cc2)on1	inactive	inactive	inactive	inactive	inactive	inactive	Non-toxic	Non-toxic	Non-toxic											
CC(=O)CC(=O)CCc1ccc(O)cc1	inactive	inactive	inactive	inactive	inactive	inactive	Non-toxic	Non-toxic	Non-toxic											
COc1ccc(CCc2cc(C)n[nH]2)cc1OC	inactive	inactive	inactive	inactive	inactive	inactive	Non-toxic	Non-toxic	Non-toxic											
COc1ccc(CCC(=O)CC(C)=O)cc1OC	inactive	inactive	inactive	inactive	inactive	inactive	Non-toxic	Non-toxic	Non-toxic											
COc1ccc(/C=C/c2cc(C)n[nH]2)cc1										8.9 µM		9.4 µM	8.4 µM	10.7 µM		19.9 µM	12.9 µM	16.5 µM	1.3	9.7 µM
Cc1cc(/C=C/c2ccc(O)cc2)[nH]n1										48.1 µM		38.8 µM	32.9 µM	23.2 µM	80 µM	59.2 µM	77.4 µM	68.9 µM	0.9	
COc1ccc(/C=C/c2cc(C)n[nH]2)cc1OC										12.6 µM	18.5 µM	51.3 µM	22.4 µM	38.8 µM	54.1 µM	68.4 µM		33.2 µM	1.4	
CC(=O)/C=C(O)/C=C/c1ccc(O)c(O)c1 [HISPOLON]										12.9 µM	28.6 µM	5.2 µM	8.4 µM	32.2 µM	36.2 µM	51.2 µM	7.3 µM	9.6 µM	1.3	7.9 µM
CC(=O)O[C@H]1C(=O)[C@@]2(C)[C@H]([C@H](OC(=O)c3ccccc3)[C@]3(O)C[C@H](OC(=O)[C@H](O)[C@@H](NC(=O)c4ccccc4)c4ccccc4)C(C)=C1C3(C)C)[C@]1(OC(C)=O)CO[C@@H]1C[C@@H]2O [PACLITAXEL]																	0.04 µM	0.36 µM	9	
COc1ccc(/C=C/c2cc(C)no2)cc1OC										> 100 µM	> 100 µM	87.4 µM	> 100 µM		44.7 µM	93.2 µM	63.2 µM	77.8 µM	1.2	> 100 µM
COc1ccc(/C=C/c2cc(C)no2)cc1										> 100 µM	> 100 µM	22.4 µM	76.4 µM		70.2 µM	> 100 µM	58.3 µM	66.3 µM	1.1	> 100 µM
COc1ccc(CCC(=O)CC(C)=O)cc1	inactive	inactive	inactive	inactive	inactive	inactive	Non-toxic	Non-toxic	Non-toxic											
Cc1cc(/C=C/c2ccc(O)c(O)c2)[nH]n1										23.2 µM	33.1 µM		55.3 µM		> 100 µM	88.4 µM	29.7 µM	39.4 µM	1.3	
COc1ccc(/C=C/C(=O)CC(C)=O)cc1OC										8.9 µM	8.2 µM	4.7 µM	9.3 µM	43.1 µM	9.9 µM	18.1 µM	8.2 µM	10.6 µM	1.3	10.6 µM
Cc1cc(CCc2ccc(O)cc2)[nH]n1	inactive	inactive	inactive	inactive	inactive	inactive	Non-toxic	Non-toxic	Non-toxic											
Cc1cc(/C=C/c2ccc(O)c(O)c2)on1										3.3 µM	10.5 µM	5.3 µM	7.9 µM	8.9 µM		26.2 µM	13 µM	11.8 µM	0.9	6.3 µM

— ChEMBL document CHEMBL3400039, “Design, synthesis and in vitro cell-based evaluation of the anti-cancer activities of hispolon analogs” (Bioorg Med Chem, 2015)
